Laboratory results from ChEMBL document CHEMBL4689842, “EUbOPEN Chemogenomics Library wave 1” (2021).

Key:
[1] = system: Fibroblast; assay: Incucyte cell viability with human fibroblast; type: toxicity, cell-based; conditions: 10 µM, compound concentration 10 uM; also: filed as whole numbers so only -1 and 0 and 1 occur
[2] = system: HEK-293T; assay: Multiplex assay against HEK293T; type: toxicity, cell-based; conditions: human;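 as to Population Tubulin-Different-Phenotype (%): share of the cells with healthy nuclei that show this phenotype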
How it was run: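 With compound added, live cells were imaged on a CQ1 microscope at 37°C and 5% CO2; staining with Hoechst33342, BioTracker Green Microtubule Cytoskeleton Dye, MitoTracker Red and Annexin V Alexa Fluor 680 had been done at seeding. The CellPathfinder machine-learning gating scheme split cells into Hoechst high-intensity objects or normal cells, normal cells into healthy, pyknosed or fragmented nuclei, and pyknosed cells into mitotic or apoptotic. The tubulin, mitochondrial-mass and membrane-permeability phenotypes are per cents of healthy-nucleus cells.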

[3] = 12 h, 1 µM, compound concentration 1 uM, replicate 1
[4] = 12 h, 1 µM, compound concentration 1 uM, replicate 2
[5] = 12 h, 10 µM, compound concentration 10 uM, replicate 1
[6] = 12 h, 10 µM, compound concentration 10 uM, replicate 2
[7] = 24 h, 1 µM, compound concentration 1 uM, replicate 1
[8] = 24 h, 1 µM, compound concentration 1 uM, replicate 2
[9] = 24 h, 10 µM, compound concentration 10 uM, replicate 1
[10] = 24 h, 10 µM, compound concentration 10 uM, replicate 2

CCOc1cc(N2CCC(O)CC2)ccc1Nc1ncc2c(n1)N(C1CCCC1)CCC(=O)N2C
Growth Rate ([1]; 0 h, replicate number 1, timepoint 0 hours): 1 | Growth Rate ([1]; 0 h, replicate number 2, timepoint 0 hours): 0 | Growth Rate ([1]; 6 h, replicate number 1, timepoint 6 hours): 0 | Growth Rate ([1]; 6 h, replicate number 2, timepoint 6 hours): 1 | Growth Rate ([1]; 12 h, replicate number 1, timepoint 12 hours): 0 | Growth Rate ([1]; 12 h, replicate number 2, timepoint 12 hours): 1 | Growth Rate ([1]; 18 h, replicate number 1, timepoint 18 hours): 0 | Growth Rate ([1]; 24 h, replicate number 1, timepoint 24 hours): 0 | Population Apoptotic (%) [2, 3]: 17% | Population Fragmented Nuclei (%) [2, 3]: 18% | Population Healthy Nuclei (%) [2, 3]: 58% | Population Hoechst High Intensity Objects (%) [2, 3]: 13% | Population Membrane Permeable-Phenotype (%) [2, 3]: 3% | Population Mitochondria Different-Phenotype (%) [2, 3]: 5% | Population Mitotic Cells (%) [2, 3]: 82% | Population Normal (%) [2, 3]: 86% | Population Pyknosed Nuclei (%) [2, 3]: 22% | Population Tubulin-Different-Phenotype (%) [2, 3]: 3% | Total Cell Count [2, 3]: 614 | Population Apoptotic (%) [2, 4]: 4% | Population Fragmented Nuclei (%) [2, 4]: 6% | Population Healthy Nuclei (%) [2, 4]: 87% | Population Hoechst High Intensity Objects (%) [2, 4]: 2% | Population Membrane Permeable-Phenotype (%) [2, 4]: 1% | Population Mitochondria Different-Phenotype (%) [2, 4]: 15% | Population Mitotic Cells (%) [2, 4]: 95% | Population Normal (%) [2, 4]: 97% | Population Pyknosed Nuclei (%) [2, 4]: 5% | Population Tubulin-Different-Phenotype (%) [2, 4]: 5% | Total Cell Count [2, 4]: 1724 | Population Apoptotic (%) [2, 5]: 14% | Population Fragmented Nuclei (%) [2, 5]: 18% | Population Healthy Nuclei (%) [2, 5]: 62% | Population Hoechst High Intensity Objects (%) [2, 5]: 13% | Population Membrane Permeable-Phenotype (%) [2, 5]: 4% | Population Mitochondria Different-Phenotype (%) [2, 5]: 5% | Population Mitotic Cells (%) [2, 5]: 85% | Population Normal (%) [2, 5]: 86% | Population Pyknosed Nuclei (%) [2, 5]: 19% | Population Tubulin-Different-Phenotype (%) [2, 5]: 4% | Total Cell Count [2, 5]: 550 | Population Apoptotic (%) [2, 6]: 8% | Population Fragmented Nuclei (%) [2, 6]: 9% | Population Healthy Nuclei (%) [2, 6]: 86% | Population Hoechst High Intensity Objects (%) [2, 6]: 1% | Population Membrane Permeable-Phenotype (%) [2, 6]: 0% | Population Mitotic Cells (%) [2, 6]: 92% | Population Normal (%) [2, 6]: 98% | Population Pyknosed Nuclei (%) [2, 6]: 4% | Population Tubulin-Different-Phenotype (%) [2, 6]: 2% | Total Cell Count [2, 6]: 1779 | Population Apoptotic (%) [2, 7]: 19% | Population Fragmented Nuclei (%) [2, 7]: 16% | Population Healthy Nuclei (%) [2, 7]: 73% | Population Hoechst High Intensity Objects (%) [2, 7]: 7% | Population Membrane Permeable-Phenotype (%) [2, 7]: 2% | Population Mitochondria Different-Phenotype (%) [2, 7]: 4% | Population Mitotic Cells (%) [2, 7]: 80% | Population Normal (%) [2, 7]: 92% | Population Pyknosed Nuclei (%) [2, 7]: 9% | Population Tubulin-Different-Phenotype (%) [2, 7]: 3% | Total Cell Count [2, 7]: 619 | Population Apoptotic (%) [2, 8]: 4% | Population Fragmented Nuclei (%) [2, 8]: 26% | Population Healthy Nuclei (%) [2, 8]: 72% | Population Hoechst High Intensity Objects (%) [2, 8]: 3% | Population Membrane Permeable-Phenotype (%) [2, 8]: 0% | Population Mitochondria Different-Phenotype (%) [2, 8]: 3% | Population Mitotic Cells (%) [2, 8]: 95% | Population Normal (%) [2, 8]: 96% | Population Pyknosed Nuclei (%) [2, 8]: 1% | Population Tubulin-Different-Phenotype (%) [2, 8]: 1% | Total Cell Count [2, 8]: 2649 | Population Apoptotic (%) [2, 9]: 19% | Population Fragmented Nuclei (%) [2, 9]: 13% | Population Healthy Nuclei (%) [2, 9]: 76% | Population Hoechst High Intensity Objects (%) [2, 9]: 6% | Population Membrane Permeable-Phenotype (%) [2, 9]: 8% | Population Mitochondria Different-Phenotype (%) [2, 9]: 5% | Population Mitotic Cells (%) [2, 9]: 80% | Population Normal (%) [2, 9]: 93% | Population Pyknosed Nuclei (%) [2, 9]: 9% | Population Tubulin-Different-Phenotype (%) [2, 9]: 2% | Total Cell Count [2, 9]: 597 | Population Apoptotic (%) [2, 10]: 0% | Population Fragmented Nuclei (%) [2, 10]: 27% | Population Healthy Nuclei (%) [2, 10]: 70% | Population Hoechst High Intensity Objects (%) [2, 10]: 3% | Population Membrane Permeable-Phenotype (%) [2, 10]: 2% | Population Mitochondria Different-Phenotype (%) [2, 10]: 0% | Population Mitotic Cells (%) [2, 10]: 100% | Population Normal (%) [2, 10]: 96% | Population Pyknosed Nuclei (%) [2, 10]: 1% | Total Cell Count [2, 10]: 3112
